In ChEMBL document CHEMBL1671716, “Antimicrobial susceptibility patterns for recent clinical isolates of anaerobic bacteria in South Korea” (2010):

Tests used:
Clostridium perfringens [1] = experiment: Antimicrobial activity against Clostridium perfringens assessed as percent resistant isolates after 48 hrs by agar dilution method; format: functional
Clostridium perfringens [2] = experiment: Antimicrobial activity against Clostridium perfringens assessed as percent resistant isolates after 48 hrs by agar dilution method in presence of 4 ug/ml beta-lactamase inhibitor Tazobactam; format: functional
Summary of the method: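 CLSI agar dilution on recent Korean clinical anaerobe isolates. Inoculum 10^5 CFU per spot by replicator. Plates incubated in an anaerobic chamber at 37°C for 48 h. For piperacillin plus tazobactam, tazobactam was held constant at 4 μg/ml. Resistance and susceptibility rates derived from MICs.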

## CO[C@@]1(NC(=O)C2SC(=C(C(N)=O)C(=O)O)S2)C(=O)N2C(C(=O)O)=C(CSc3nnnn3C)CS[C@@H]21 (some centres undefined) [CEFOTETAN]
Clostridium perfringens [1]
  Activity: 0%

## C[C@@H](O)[C@H]1C(=O)N2C(C(=O)O)=C(S[C@@H]3CN[C@H](C(=O)N(C)C)C3)[C@H](C)[C@H]12 [MEROPENEM]
Clostridium perfringens [1]
  Activity: 0%

## CCC[C@@H]1C[C@@H](C(=O)N[C@@H]([C@H]2O[C@H](SC)[C@H](O)[C@@H](O)[C@H]2O)[C@H](C)Cl)N(C)C1 [CLINDAMYCIN]
Clostridium perfringens [1]
  Activity: 7%

## CO[C@@]1(NC(=O)Cc2cccs2)C(=O)N2C(C(=O)O)=C(COC(N)=O)CS[C@@H]21 [CEFOXITIN]
Clostridium perfringens [1]
  Activity: 0%

## O=C(N[C@H](CO)[C@H](O)c1ccc([N+](=O)[O-])cc1)C(Cl)Cl [CHLORAMPHENICOL]
Clostridium perfringens [1]
  Activity: 0%

## Cc1ncc([N+](=O)[O-])n1CCO [METRONIDAZOLE]
Clostridium perfringens [1]
  Activity: 0%

## CCN1CCN(C(=O)N[C@@H](C(=O)N[C@@H]2C(=O)N3[C@@H]2SC(C)(C)[C@@H]3C(=O)O)c2ccccc2)C(=O)C1=O [PIPERACILLIN]
Clostridium perfringens [1]
  Activity: 0%
Clostridium perfringens [2]
  Activity: 0%

## C[C@@H](O)[C@H]1C(=O)N2C(C(=O)O)=C(SCCNC=N)C[C@H]12 [IMIPENEM ANHYDROUS]
Clostridium perfringens [1]
  Activity: 0%
